CHRM5 agonist – agonists of human muscarinic M5 receptor (CHRM5) | P08912 | CHO-K1 hM5 cells, Fluo-8 calcium fluorescence; 0% DMSO wells, 100% maximal acetylcholine response | activation, % at 3 µM | 360,000 tested, 0.19% active | AID 624037;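 active = activation above the run's mean over test compounds plus 3 SD, cut at about 23% in these data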;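 also: signal is peak over basal fluorescence ratio across the kinetic read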
M4 antag – CHRM4 antagonism in calcium assay; P08173; CHO-hM4 cells, ACh EC80, Fluo-8 calcium fluorescence; inhibition, % at 3 µM; 360,000 tested, 0.73% active; AID 624125;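 active = inhibition above its plate's cutoff, the mean inhibition of sample wells plus 3 SD, cut at about 27% in these data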;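 also: 0% = acetylcholine EC80 with DMSO and 100% = DMSO without agonist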
Target sequence (P08173 whole entry, looked up): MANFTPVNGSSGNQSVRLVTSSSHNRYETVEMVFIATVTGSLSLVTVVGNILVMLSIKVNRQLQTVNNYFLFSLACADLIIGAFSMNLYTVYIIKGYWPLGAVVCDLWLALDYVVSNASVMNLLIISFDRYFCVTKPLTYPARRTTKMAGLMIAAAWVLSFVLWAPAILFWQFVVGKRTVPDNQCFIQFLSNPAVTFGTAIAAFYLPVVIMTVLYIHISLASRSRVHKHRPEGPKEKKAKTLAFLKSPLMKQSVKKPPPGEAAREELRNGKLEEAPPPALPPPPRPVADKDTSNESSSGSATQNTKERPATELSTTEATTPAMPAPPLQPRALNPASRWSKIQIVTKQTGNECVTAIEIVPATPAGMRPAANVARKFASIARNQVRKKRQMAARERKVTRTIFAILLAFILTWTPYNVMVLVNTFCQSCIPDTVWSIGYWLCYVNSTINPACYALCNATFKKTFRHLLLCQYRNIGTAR
M4 PAM – positive allosteric modulators of human muscarinic M4 receptor; CHO-K1 hM4/Gqi5, Fluo-8 calcium fluorescence, ACh EC20; 0% = ACh EC20, 100% = maximal ACh; activation, % at 3 µM; P08173; 360,000 tested, 0.4% active; AID 624126;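 active = activation above its plate's cutoff, the mean activation of sample wells plus 3 SD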
CHRM5 PAM – potentiates acetylcholine response at human M5 receptor | activation, % at 3 µM | 360,000 tested, 0.3% active | CHO-K1 hM5, Fluo-8 calcium, ACh EC20 PAM; 0% = ACh EC20, 100% = ACh EC100 | P08912 | AID 624038;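 active = activation above the run cutoff, the mean activation of all test compounds plus 3 SD, cut at about 18% in these data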
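System: CHO-K1 cell line with stable human muscarinic M5 receptor expression | Also added: EC20 acetylcholine as agonist stimulus | Compound: One concentration, 3 µM final (nominal) | Timing: Fluo-8 loading 80 min at 37 °C plus 30 min room temperature | Measured by: Fluo-8 calcium dye fluorescence, kinetic read | Read-out basis: % activation, ACh-normalized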
CHRM4 agonist – CHRM4 agonism in calcium assay. P08173. CHO-K1 hM4/Gqi5, Fluo-8 calcium fluorescence; vehicle 0%, full acetylcholine response 100%. activation, % at 3 µM. 360,000 tested, 0.14% active. AID 624127;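 active = activation above the run mean over all test wells plus 3 SD, cut at about 32% in these data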;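 also: peak over basal fluorescence ratio per well then scaled between controls; 0% = DMSO wells and 100% = acetylcholine at EC100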
CHRM5 antagonist – CHRM5 antagonism in calcium assay; P08912; CHO-hM5 cells, Fluo-8 calcium fluorescence, ACh EC80; inhibition, % at 3 µM; 360,000 tested, 0.59% active; AID 624040;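 active = inhibition above a per-plate cutoff, the mean of that plate's test compounds plus 3 SD, cut at about 27% in these data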;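 also: 0% = acetylcholine EC80 with DMSO and 100% = DMSO without agonist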
* marks the source's active call; other numbers are inactive results. Only some compounds are listed: those with a hit (about 1.8% of all), similar ones and a draw of the others.

SMILES	CHRM5 agonist	M4 antag	M4 PAM	CHRM5 PAM	CHRM4 agonist	CHRM5 antagonist
O=C1CSC2(C(=O)N3CCCc4cccc2c43)N1c1cccc(C(F)(F)F)c1 (stereo unspecified)	-12	50*	-32	-18	-2	30*
CN(c1ccccc1)c1ccc(/C=C/[N+](=O)[O-])cc1	44*	36*	-15	-8	16	71*
Nc1nonc1-n1nnc(C(=O)N/N=C/c2ccc(Cl)cc2Cl)c1CN1CCOCC1	1	10	-7	4	1	-14
O=c1[nH]c(C2CCCN(S(=O)(=O)c3ccc(F)cc3)C2)nc2c1nnn2Cc1ccc(F)cc1 (stereo unspecified)	-2	3	-1	3	1	0
COc1ccc([N+](=O)[O-])c(S(=O)(=O)c2ccccc2)n1	10	30*	-7	8	-1	9
Cc1ccccc1OCC(=O)NCCNC(=O)c1ccccn1	-1	-4	-1	-2	2	4
Cc1ccc(S(=O)(=O)N/N=C/c2ccc(OC3CSC3)cc2)cc1	38*	20	4	-1	42*	15
O=C(CCNC(=O)c1ccco1)Nc1ccccc1	-1	-12	16*	2	2	9
COc1cc(-c2nc3ccccn3c2NCC2CCCO2)ccc1O (stereo unspecified)	6	14	-19	-20	16	13
Cc1ccc(S(=O)(=O)N2CCOCC2)cc1C(=O)N1C(=O)c2cccc(N)c2C1=O	-1	-26	27*	3	1	-5
C[C@@H]1CN([C@H](C)CO)C(=O)CCCn2nncc2CO[C@H]1CN(C)Cc1cccc2c1OCCCO2	-2	-24	1	-3	1	-9
COC(=O)C1=NN(C(=O)c2cccc(Br)c2)C(O)(c2ccc(Cl)cc2)C1 (stereo unspecified)	16	2	-5	-11	39*	3
COc1ccc(/C=C/C(=O)OCC(=O)Nc2cccc(C(C)=O)c2)cc1	3	-6	-18	-6	13	2
CN1CCC(N(C)CC(O)c2ccccc2)CC1 (stereo unspecified)	1	-3	1	4	1	4
CCn1c(NCc2ccc(N(C)C)cc2)nc2ccccc21	-7	-3	8	18*	2	-3
O=C(Nc1c(-c2ccc3c(c2)OCO3)[nH][nH]c1=O)c1cccc(C(F)(F)F)c1	0	-6	-1	-4	0	-6
O=C(NNC(=O)c1ccccc1Cl)c1ccc2c(c1)OCCO2	1	-11	13	-10	2	6
O/N=C/C1=C(Cl)c2ccccc2CC1	-8	-4	7	10	0	5
CSc1nc(N)nc(SCC(=O)Nc2cccc(F)c2)c1C#N	7	15	-4	-19	22	42*
CCOc1ccc(CCNC(=O)Cn2ccc3ccccc3c2=O)cc1OCC	0	-1	7	20*	1	0
CC(C)NC(=O)c1ccc2sc([C@H]3C[C@H](O)[C@@H](CO)O3)nc2c1	0	9	-2	-1	1	2
COCCn1c2nc(=O)n(-c3ccccc3)c(=O)c-2nc2ccccc21	28*	17	-12	-6	65*	8
CN(C(=O)CN1C(=O)S/C(=C\c2ccccc2)C1=O)C1CCS(=O)(=O)C1 (stereo unspecified)	0	-1	6	4	1	-1
COc1cccc(/C=C/C(=O)OCC(=O)c2c[nH]c3ccccc23)c1OC	-1	13	-9	-18	14	27*
CN(CC(=O)Nc1ccccc1Cl)C(=O)CCc1nc2ccccc2c(=O)[nH]1	1	-16	5	-6	2	2
SMILES	CHRM5 agonist	M4 antag	M4 PAM	CHRM5 PAM	CHRM4 agonist	CHRM5 antagonist
Cc1cccc(S(=O)(=O)N(C)C[C@@H]2OCc3cn(nn3)CCCC(=O)N([C@H](C)CO)C[C@H]2C)c1	0	-11	3	0	0	3
N#CNC(=Nc1ccccc1)SCc1ccc(C(=O)O)cc1	0	1	4	1	1	-9
CC(=O)N1CCN(S(=O)(=O)c2ccc3c(c2)CC(=O)N3)CC1	1	-2	10	5	0	-6
CCCCc1nc2n[nH]c(N)c2c2c1CCCC2	-4	-2	9	22*	0	9
O=C(C[n+]1ccc(Cc2ccccc2)cc1)Nc1ccc([N+](=O)[O-])cc1Cl	-10	27*	-20	-9	1	3
Cc1sc2nc(CSCC(=O)Nc3ccccc3C#N)[nH]c(=O)c2c1C	1	-6	38*	3	1	-1
COc1ccc(C(=O)Nc2cc(=O)[nH]c3ncnn23)cc1	-1	29*	4	1	0	5
COc1cccc(/C=C/C(=O)OCCN2C(=O)c3ccccc3C2=O)c1	0	-17	-7	-10	14	4
COc1cc(/C=C/C(=O)c2ccc([N+](=O)[O-])o2)ccc1O	0	1	7	-1	0	9
Cn1cc(Br)c(NC(=O)/C=C/C(=O)O)n1	-2	3	-2	-14	3	6
O=C(CCCOc1ccccc1)Nc1nccs1	1	1	19	-2	1	-1
O=C(Nc1ccccc1)c1ccc(CN2CCC(Cc3ccccc3)CC2)cc1	-8	32*	-16	-13	2	10
CC(=O)Nc1ccc(/C=C(\C#N)S(=O)(=O)c2ccc(C)cc2)cc1	-2	8	-8	5	0	3
O=S(=O)(Nc1nc2c(s1)CCCC2)c1ccc(F)cc1	-7	-3	-1	-3	1	9
CCCS(=O)(=O)NC(=O)C1(C)CCCN(C(=O)c2ccccc2F)C1 (stereo unspecified)	0	-14	11	-2	0	3
O=C(NCCN1C(=O)S/C(=C\c2ccccc2F)C1=O)C1=COCCO1	2	-3	-15	-11	21	-8
CN(c1ccccc1)c1nc(N)c([N+](=O)[O-])c(NCCO)n1	0	-4	-22	-11	10	15
O=C(/C=C/c1cccs1)N1CCC2(CC1)Oc1ccc(Cl)cc1C(=O)C21CC(c2ccccc2)=NO1 (stereo unspecified)	2	5	2	6	2	-2
CCCCn1nnnc1NCc1cccnc1	6	-6	11	-2	2	31*
Cc1ccc(NC(=O)CS(=O)CC(=O)N(C(C)C(=O)NC2CCCCC2)C(C)(C)C)cc1 (stereo unspecified)	-4	12	4	-11	1	28*
O=C(NN1CCN(Cc2ccccc2)CC1)c1ccc(N2CCOCC2)c([N+](=O)[O-])c1	0	5	-5	8	1	1
